Data published in ChEMBL document CHEMBL4825685, “Structure activity relationship (SAR) study identifies a quinoxaline urea analog that modulates IKKβ phosphorylation for pancreatic cancer therapy” (Eur J Med Chem, 2021).
Blank lines part the entries; values can stand above or below the molecule they belong to. Activity calls are given as the source filed them. No cut-off for these calls is given here.

Assays:
MIA PaCa-2 [1] = test: Induction of apoptosis in human MIA PaCa-2 cells assessed as increase in caspase 3/7 activation at 10 uM incubated for 24 hrs by Caspase-Glo assay; format: functional, cell-based
How it was run: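 MiaPaCa2 cells (2.5 × 10⁴/well) attached overnight, then treated 24 h at 0.1% final DMSO. alamarBlue added at 21 h for 3 h and fluorescence read at 560/590. Caspase-Glo luminescence read 2 h later. Luminescence ×100/fluorescence normalized to DMSO average, n = 3.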

[2] = AUClast in CD1 mouse at 10 mg/kg, iv measured up to 24 hrs measured by LC/MS-MS analysis; format: ADME, organism-based; parameters: route intravenous, dose 10 mg/kg, time <=24; details: in vivo
How it was run: (§1)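 Single intravenous 10 mg/kg dose in DMSO:PEG400:H2O 1:5:4. Mice killed at 0.083, 0.25, 0.5, 1, 2, 4, 8 and 24 h. Plasma levels measured by LC/MS/MS against a carbamazepine internal standard. Parameters derived by non-compartmental analysis.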

[3] = Cmax in CD1 mouse at 20 mg/kg, po measured up to 24 hrs measured by LC/MS-MS analysis; format: ADME, organism-based; parameters: route oral, dose 20 mg/kg, time <=24; details: in vivo
How it was run: (§2)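 Oral 20 mg/kg given in DMSO:PEG400:H2O 1:4:5. Mice killed at 0.083, 0.25, 0.5, 1, 2, 4, 8 and 24 h and plasma analysed by LC/MS/MS with a carbamazepine internal standard. Parameters derived by non-compartmental analysis.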

[4] = AUC (0 to infinity) in CD1 mouse at 10 mg/kg, iv measured up to 24 hrs measured by LC/MS-MS analysis; format: ADME, organism-based; parameters: route intravenous, dose 10 mg/kg, time <=24; details: in vivo; how it was run: as §1
[5] = AUClast in CD1 mouse at 20 mg/kg, po measured up to 24 hrs measured by LC/MS-MS analysis; format: ADME, organism-based; parameters: route oral, dose 20 mg/kg, time <=24; details: in vivo; how it was run: as §2
Mus musculus = test: In vivo inhibition of IKKbeta in Foxn1nu athymic nude mouse xenografted with human MIA PaCa-2 cells assessed as reduction in p-IKKbeta level at 40 mg/kg, po administered for 4 weeks by immunohistochemistry analysis; format: functional, organism-based
How it was run: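 Same xenograft tissue. Paraffin sections antigen-retrieved in citrate pH 6.0 and stained with p-IKKβ antibody overnight at 4 °C, then HRP secondary. Histoscore (0–15) = proportion score × intensity score (0–3), n = 5. Unpaired t-test.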

[6] = biological target: T1, Inhibitor of nuclear factor kappa-B kinase subunit beta (Homo sapiens) (UniProt O14920); test: Inhibition of IKKbeta phosphorylation in human Pancreatic cancer cells at 5 uM by Western blot analysis; details: Pancreatic cancer cell, time hrs <=24, TDE = time-dependent effect
T1 sequence (whole entry): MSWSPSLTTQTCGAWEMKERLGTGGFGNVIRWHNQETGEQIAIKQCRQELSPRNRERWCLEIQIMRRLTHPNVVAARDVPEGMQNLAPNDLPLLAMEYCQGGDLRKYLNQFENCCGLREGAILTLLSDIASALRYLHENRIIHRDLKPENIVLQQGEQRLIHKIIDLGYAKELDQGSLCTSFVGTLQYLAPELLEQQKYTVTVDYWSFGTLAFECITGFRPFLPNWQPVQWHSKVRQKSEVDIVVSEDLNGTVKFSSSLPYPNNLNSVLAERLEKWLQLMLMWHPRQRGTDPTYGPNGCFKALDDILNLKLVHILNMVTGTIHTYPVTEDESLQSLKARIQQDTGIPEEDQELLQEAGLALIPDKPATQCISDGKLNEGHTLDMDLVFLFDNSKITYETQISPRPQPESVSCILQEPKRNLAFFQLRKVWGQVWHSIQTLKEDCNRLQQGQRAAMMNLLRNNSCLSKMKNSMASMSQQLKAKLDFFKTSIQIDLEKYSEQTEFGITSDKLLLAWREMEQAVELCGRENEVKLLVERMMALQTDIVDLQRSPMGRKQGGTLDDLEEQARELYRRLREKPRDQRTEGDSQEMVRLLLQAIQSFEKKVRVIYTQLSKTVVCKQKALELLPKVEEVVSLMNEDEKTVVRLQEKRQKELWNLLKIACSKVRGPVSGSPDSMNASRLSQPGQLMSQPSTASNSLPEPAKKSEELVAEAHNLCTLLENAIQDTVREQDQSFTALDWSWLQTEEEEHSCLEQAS
How it was run: (§3)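 T3M4 cells treated at 0.5–5.0 µM for 6 h, or at 5 µM for 0.5–24 h. Lysates (40 µg protein) run on 4–20% SDS-PAGE and transferred to PVDF. Blots probed for p-IKKβ and IKKβ with β-actin loading control, chemiluminescent detection.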

[7] = Tmax in CD1 mouse at 20 mg/kg, po measured up to 24 hrs measured by LC/MS-MS analysis; format: ADME, organism-based; details: in vivo; how it was run: as §2
[8] = Half life in CD1 mouse at 10 mg/kg, iv measured up to 24 hrs measured by LC/MS-MS analysis; format: ADME, organism-based; details: in vivo; how it was run: as §1
[9] = Oral bioavailability in CD1 mouse at 20 mg/kg measured up to 24 hrs measured by LC/MS-MS analysis; format: ADME, organism-based; details: in vivo
How it was run: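 %F taken from oral (20 mg/kg, DMSO:PEG400:H2O 1:4:5) and intravenous (10 mg/kg, DMSO:PEG400:H2O 1:5:4) AUC0-∞. Plasma sampled from 0.083 to 24 h and quantified by LC/MS/MS with a carbamazepine internal standard. Non-compartmental analysis.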

MIA PaCa-2 [10] = test: Antiproliferative activity against human MIA PaCa-2 cells assessed as growth inhibition after 72 hrs by PrestoBlue dye based fluorescence assay; format: functional
MIA PaCa-2 [11] = test: Anti-migration activity in human MIA PaCa-2 cells at 5 uM measured upto 48 hrs by microscopy based wound scratch method; format: functional, cell-based; details: time hrs <=48
MIA PaCa-2 [12] = test: Induction of cell death in human MIA PaCa-2 cells measured after 24 hrs by fluorescent microscopy; format: functional, cell-based
How it was run: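 MiaPaCa2 cells treated with 5 and 10 µM for 24 h, then stained with calcein-AM plus ethidium homodimer-1 for 30 min. Live and dead cells imaged by fluorescence microscopy. Dead/total cell ratio computed, n = 3. Two-way ANOVA with Bonferroni test.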

[13] = biological target: T2, Inhibitor of nuclear factor kappa-B kinase subunit beta (Homo sapiens, UniProt O14920); test: Inhibition of TNFalpha-induced IKKbeta mediated NF-kappaB activation in human Pancreatic cancer cells by luciferase reporter gene assay; parameters: species or system Pancreatic cancer cell
T2 sequence (O14920 whole entry): T1 sequence (whole entry)

MIA PaCa-2 [14] = test: Antitumor activity against human MIA PaCa-2 cells xenografted in Foxn1nu athymic nude mouse assessed as reduction in tumor weight at 40 mg/kg, po administered for 4 weeks in combination gemcitabine […]; format: functional; details: MIA PaCa-2, po, 672 h
How it was run: (§4)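 MiaPaCa2 cells (2.5 × 10⁶, with Matrigel 2:1) implanted s.c. in the left flank. Mice randomized at day 20, n = 6 per group. Compound given orally once daily; gemcitabine 15 mg/kg i.p. every 72 h where combined; vehicle 100 µl orally. Tumors measured by caliper every 3 days (1/2 × L × W²). Tumors weighed after sacrifice after day 27. Unpaired t-test.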

[15] = Cmax in CD1 mouse at 10 mg/kg, iv measured up to 24 hrs measured by LC/MS-MS analysis; format: ADME, organism-based; parameters: route intravenous, dose 10 mg/kg, time <=24; details: in vivo; how it was run: as §1
MIA PaCa-2 [16] = test: Antitumor activity against human MIA PaCa-2 cells xenografted in Foxn1nu athymic nude mouse assessed as reduction in tumor volume at 40 mg/kg, po administered for 4 weeks in combination gemcitabine by digital caliper method relative to control; format: functional; details: MIA PaCa-2, po, 672 h; how it was run: as §4
[17] = MRT (0 to infinity) in CD1 mouse at 20 mg/kg, po measured up to 24 hrs measured by LC/MS-MS analysis; format: ADME, organism-based; details: in vivo; how it was run: as §2
[18] = AUC (0 to infinity) in CD1 mouse at 20 mg/kg, po measured up to 24 hrs measured by LC/MS-MS analysis; format: ADME, organism-based; parameters: route oral, dose 20 mg/kg, time <=24; details: in vivo; how it was run: as §2
[19] = biological target: T1, Inhibitor of nuclear factor kappa-B kinase subunit beta (Homo sapiens); test: Inhibition of IKKbeta phosphorylation in human Pancreatic cancer cells measured after 6 hr by Western blot analysis; details: Pancreatic cancer cell, dose 0.5-5 µM; how it was run: as §3
[20] = Antiproliferative activity against human T3M4 cells assessed as growth inhibition after 72 hrs by PrestoBlue dye based fluorescence assay; format: functional
[21] = MRT (0 to infinity) in CD1 mouse at 10 mg/kg, iv measured up to 24 hrs measured by LC/MS-MS analysis; format: ADME, organism-based; details: in vivo; how it was run: as §1
[22] = Volume of distribution at steady state in CD1 mouse at 10 mg/kg, iv measured up to 24 hrs measured by LC/MS-MS analysis; format: ADME, organism-based; details: in vivo, read-out: Vdss; how it was run: as §1
[23] = Half life in CD1 mouse at 20 mg/kg, po measured up to 24 hrs measured by LC/MS-MS analysis; format: ADME, organism-based; details: in vivo; how it was run: as §2
MIA PaCa-2 [24] = test: Antitumor activity against human MIA PaCa-2 cells xenografted in Foxn1nu athymic nude mouse assessed as reduction in tumor volume at 40 mg/kg, po administered for 4 weeks by digital caliper method relative to control; format: functional; parameters: scale not given: the % may be the effect or the level left; how it was run: as §4
MIA PaCa-2 [25] = test: Antitumor activity against human MIA PaCa-2 cells xenografted in Foxn1nu athymic nude mouse assessed as reduction in proliferation index at 40 mg/kg, po administered for 4 weeks by Ki67 staining based assay; format: functional, organism-based
How it was run: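 Same xenograft and dosing design. Formalin-fixed paraffin sections (5 µm) stained with anti-Ki-67. Percentage of Ki-67-positive cells counted in 4 fields per tumor, n = 5. Unpaired t-test.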

MIA PaCa-2 [26] = test: Antitumor activity against human MIA PaCa-2 cells xenografted in Foxn1nu athymic nude mouse assessed as reduction in tumor weight at 40 mg/kg, po administered for 4 weeks […] relative to control; format: functional; parameters: scale not given: the % may be the effect or the level left; how it was run: as §4

SMILES: Cn1cc(-c2cnc3ccc(NC(=O)Nc4ccc(F)c(OC(F)(F)F)c4)cc3n2)cn1
Activity (MIA PaCa-2 [1]): inactive

SMILES: Cn1cc(-c2cnc3ccc(NC(=O)Nc4cccc(OC(F)(F)F)c4)cc3n2)cn1
Activity (MIA PaCa-2 [1]): inactive

SMILES: Cn1cc(-c2cnc3ccc(NC(=O)Nc4ccc(F)c(Cl)c4)cc3n2)cn1
Activity (MIA PaCa-2 [1]): inactive

SMILES: Cc1ccc2nc(NCCN)c3ncc(C)n3c2c1
Activity (MIA PaCa-2 [1]): inactive

AUC(0-t) at 24 h [2]: 20300 ng·h/mL
Cmax [3]: 700 ng/mL
AUC(0-inf) [4]: 22800 ng·h/mL
AUC(0-t) at 24 h [5]: 7990 ng·h/mL
inhibition [6]: Tde
Tmax [7]: 6 h
half-life [8]: 2.7 h
bioavailability [9]: 17.6%
GI50 (MIA PaCa-2 [10]): 2800 nM
IC50 [13]: 3300 nM
Cmax [15]: 5980 ng/mL
MRT inf [17]: 6.3 h
AUC(0-inf) [18]: 8010 ng·h/mL
inhibition [19]: Dose-Dependent Effect
MRT inf [21]: 4.5 h
Vd [22]: 2 L/kg
half-life [23]: 2.5 h
SMILES: Cn1cc(-c2cnc3ccc(NC(=O)Nc4cccc(C(F)(F)F)c4F)cc3n2)cn1
Activity (Mus musculus): Active
Activity (MIA PaCa-2 [11]): Active
Activity (MIA PaCa-2 [1]): Active
Activity (MIA PaCa-2 [12]): Dose-Dependent Effect
inhibition in vivo at 40 mg/kg (MIA PaCa-2 [14]): > 90%
inhibition in vivo at 40 mg/kg (MIA PaCa-2 [16]): > 90%
GI50 [20]: 1700 nM
Activity (MIA PaCa-2 [24]): 75%
Activity (MIA PaCa-2 [25]): Active
Activity (MIA PaCa-2 [26]): 75%
